Data as given in ChEMBL document CHEMBL1157135, “Synthesis and structure-activity relationships of potent 4-fluoro-2-cyanopyrrolidine dipeptidyl peptidase IV inhibitors” (Bioorg Med Chem, 2008).
The source made the active and inactive calls. No cut-off for these calls is given here.

Key:
Dipeptidyl peptidase 4 = Dipeptidyl peptidase 4 (Homo sapiens, UniProt P27487); type: cell-free, Plasma
[1] = Chemical stability in aqueous buffer solution at pH 6.8 after 6 hrs; type: physicochemical; conditions: read-out: Stability
Summary of the method: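 Residual amount determined by reverse-phase HPLC (UV 210 nm, acetonitrile–H2O buffer elution at 1.0 mL/min) after 6 h incubation at 37 °C in pH 6.8 aqueous buffer; dihydrochloride salt used for one reference compound.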

[2] = Drug level in Wistar rat plasma at 1 mg/kg, po after 0.5 hr; type: ADME, organism-based; parameters: dose 1 mg/kg, route oral; conditions: read-out: Drug uptake
Summary of the method: (§1)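 Male Wistar rats, 8 weeks old, fasted overnight; single oral dose 1 mg/kg as aqueous solution. Jugular vein blood (200 µL) at 0.5, 1, 2, 6 h; plasma deproteinized with acetonitrile, supernatant analysed by LC–MS/MS (C18 column, ammonium acetate/acetonitrile eluent, ESI).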

[3] = Drug level in Wistar rat plasma at 1 mg/kg, po after 1 hr; type: ADME, organism-based; parameters: dose 1 mg/kg, route oral; conditions: read-out: Drug uptake
Summary of the method: as §1

[4] = Drug level in Wistar rat plasma at 1 mg/kg, po after 2 hrs; type: ADME, organism-based; parameters: dose 1 mg/kg, route oral; conditions: read-out: Drug uptake
Summary of the method: as §1

[5] = Drug level in Wistar rat plasma at 1 mg/kg, po after 6 hrs; type: ADME, organism-based; parameters: dose 1 mg/kg, route oral; conditions: read-out: Drug uptake
Summary of the method: as §1

Rattus norvegicus [6] = experiment: Reduction of hyperglycemia in Zucker fatty rat at 0.1 mg/kg, po after 30 mins by OGTT; type: functional, organism-based; parameters: dose 0.1 mg/kg
Summary of the method: (§2)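 Male Zucker fatty rats (lean controls), 10 weeks, fasted overnight, n = 6. Compound in distilled water given orally (0.1 or 0.3 mg/kg) 30 min before oral glucose 2 g/kg. Orbital sinus blood under ether anesthesia at set times; plasma glucose, insulin and DPP-IV activity measured. Mean ± SE; Dunnett's or Student's t-test vs vehicle.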

Rattus norvegicus [7] = experiment: Reduction of hyperglycemia in Zucker fatty rat at 0.3 mg/kg, po by after 30 mins OGTT; type: functional, organism-based; parameters: dose 0.3 mg/kg
Summary of the method: as §2

Rattus norvegicus [8] = experiment: Inhibition of DPP4 activity in Zucker fatty rat plasma at 0.1 mg/kg, po after 15 mins by OGTT; type: functional, organism-based; parameters: dose 0.1 mg/kg
Summary of the method: as §2

Rattus norvegicus [9] = experiment: Inhibition of DPP4 activity in Zucker fatty rat plasma at 0.3 mg/kg, po after 15 mins by OGTT; type: functional, organism-based; parameters: dose 0.3 mg/kg
Summary of the method: as §2

Rattus norvegicus [10] = experiment: Increase in insulin secretion in Zucker fatty rat plasma at 0.1 mg/kg, po after 30 mins by OGTT; type: functional, organism-based; parameters: dose 0.1 mg/kg
Summary of the method: as §2

Rattus norvegicus [11] = experiment: Increase in insulin secretion in Zucker fatty rat plasma at 0.3 mg/kg, po after 30 mins by OGTT; type: functional, organism-based; parameters: dose 0.3 mg/kg
Summary of the method: as §2

Rattus norvegicus [12] = experiment: Inhibition of DPP4 activity in Zucker fatty rat plasma at 0.1 mg/kg, po upto 120 mins by OGTT; type: functional, organism-based; parameters: dose 0.1 mg/kg
Summary of the method: as §2

Rattus norvegicus [13] = experiment: Inhibition of DPP4 activity in Zucker fatty rat plasma at 0.3 mg/kg, po upto 120 mins by OGTT; type: functional, organism-based; parameters: dose 0.3 mg/kg
Summary of the method: as §2

Dipeptidyl peptidase 4, sequence (P27487 whole entry): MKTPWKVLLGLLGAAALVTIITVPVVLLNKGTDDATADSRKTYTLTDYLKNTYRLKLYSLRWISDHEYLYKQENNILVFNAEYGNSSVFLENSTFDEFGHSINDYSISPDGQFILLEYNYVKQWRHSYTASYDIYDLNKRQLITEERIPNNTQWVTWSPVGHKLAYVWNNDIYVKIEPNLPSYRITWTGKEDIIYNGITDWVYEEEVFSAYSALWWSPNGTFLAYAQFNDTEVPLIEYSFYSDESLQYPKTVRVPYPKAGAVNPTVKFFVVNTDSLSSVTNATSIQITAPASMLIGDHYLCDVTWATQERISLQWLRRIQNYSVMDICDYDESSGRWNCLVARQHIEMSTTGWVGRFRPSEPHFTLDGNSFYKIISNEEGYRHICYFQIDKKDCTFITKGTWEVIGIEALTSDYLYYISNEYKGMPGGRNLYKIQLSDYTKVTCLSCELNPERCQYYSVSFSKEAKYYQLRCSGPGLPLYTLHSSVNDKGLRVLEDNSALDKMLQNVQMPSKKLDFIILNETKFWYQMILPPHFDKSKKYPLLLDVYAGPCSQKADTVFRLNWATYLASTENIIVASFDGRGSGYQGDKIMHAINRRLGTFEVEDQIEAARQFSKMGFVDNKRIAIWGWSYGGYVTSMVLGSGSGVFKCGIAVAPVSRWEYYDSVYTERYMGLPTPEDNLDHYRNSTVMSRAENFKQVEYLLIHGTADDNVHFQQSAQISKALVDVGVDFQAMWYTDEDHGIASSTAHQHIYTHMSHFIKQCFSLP

| Compound | IC50 (Dipeptidyl peptidase 4) | remaining at 6 h [1] | concentration at 0.5 h [2] | concentration at 1 h [3] | concentration at 2 h [4] | concentration at 6 h [5] | further results |
| --- | --- | --- | --- | --- | --- | --- | --- |
| N#Cc1ccc(NCCNCC(=O)N2C[C@@H](F)C[C@H]2C#N)nc1 |  | 86% |  |  |  |  |  |
| N#Cc1ccc(NCCNCC(=O)N2C[C@@H](F)C[C@H]2C#N)nc1.O=C(O)/C=C\C(=O)O |  |  | 157 ng/mL | 62 ng/mL | 8 ng/mL | 6 ng/mL |  |
| C#CC(CC)(CC)NCC(=O)N1C[C@@H](F)C[C@H]1C#N | > 316 nM |  |  |  |  |  |  |
| CC[C@H](C)[C@@H](N)C(=O)N1C[C@@H](F)C[C@H]1C#N |  | 70% | 195 ng/mL | 24 ng/mL | 5 ng/mL | 1 ng/mL |  |

Continued, in another order:

| IC50 (Dipeptidyl peptidase 4) | remaining at 6 h [1] | concentration at 0.5 h [2] | concentration at 1 h [3] | concentration at 2 h [4] | concentration at 6 h [5] | Compound | further results |
| --- | --- | --- | --- | --- | --- | --- | --- |
| > 316 nM |  |  |  |  |  | CC(C)CNCC(C)(C)NCC(=O)N1C[C@@H](F)C[C@H]1C#N |  |
|  | 96% | 355 ng/mL | 274 ng/mL | 168 ng/mL | 31 ng/mL | CC(C)(CO)NCC(=O)N1C[C@@H](F)C[C@H]1C#N | Activity (Rattus norvegicus [6]): Active; Activity (Rattus norvegicus [7]): Active; Activity (Rattus norvegicus [8]): Active; Activity (Rattus norvegicus [9]): Active; Activity (Rattus norvegicus [10]): Active; Activity (Rattus norvegicus [11]): Active; Activity (Rattus norvegicus [12]): Active; Activity (Rattus norvegicus [13]): Active |
